Experiments:
Canis familiaris [1] = assay: Inhibition of 2-deoxy-D-glucose-induced gastric secretion in beagle dog assessed as volume at 8 mg/kg administered directly into stomach via gastric cannula measured after 2 hrs of stimulation; format: functional; conditions: Canis lupus familiaris
Outline: (§1)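 Female beagles (5-9 kg), nonanesthetized, with chronic gastric fistula. Test agent was given in 50 mL 1% methylcellulose through the gastric cannula, with vehicle controls, 1 h before 2-deoxy-D-glucose 200 mg/kg sc in saline. The 2 h collection was measured for volume and for acid by titration to pH 7 with 0.01 N NaOH; total acid was calculated as volume × concentration.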

Canis familiaris [2] = assay: Inhibition of histamine-induced gastric secretion in beagle dog assessed as titratable acid at 32 mg/kg administered directly into stomach via gastric cannula measured after 2 hrs of stimulation; format: functional; conditions: Canis lupus familiaris
Outline: (§2)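 Fistulated conscious female beagles (5-9 kg) got the dose intragastrically via cannula in 50 mL 1% methylcellulose, with vehicle controls. Histamine 64 µg base/kg sc (diphosphate in saline) was given 1 h later. Output over 2 h was assessed as volume, titratable acid (titration to pH 7, 0.01 N NaOH) and total acid output (volume × concentration).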

Canis familiaris [3] = assay: Toxicity in beagle dog assessed as tachycardia administered directly into stomach via gastric cannula; format: organism-based, Canis lupus familiaris; conditions: in vivo, other
Canis familiaris [4] = assay: Inhibition of 2-deoxy-D-glucose-induced gastric secretion in beagle dog assessed as total acid output at 16 mg/kg administered directly into stomach via gastric cannula measured after 2 hrs of stimulation; format: functional; conditions: Canis lupus familiaris; outline: as §1
Canis familiaris [5] = assay: Inhibition of histamine-induced gastric secretion in beagle dog assessed as volume at 32 mg/kg administered directly into stomach via gastric cannula measured after 2 hrs of stimulation; format: functional; conditions: Canis lupus familiaris; outline: as §2
Canis familiaris [6] = assay: Toxicity in beagle dog assessed as emesis administered directly into stomach via gastric cannula; format: organism-based, Canis lupus familiaris; conditions: in vivo, other
Canis familiaris [7] = assay: Toxicity in beagle dog assessed as gastric bleeding administered directly into stomach via gastric cannula; format: organism-based, Canis lupus familiaris; conditions: in vivo, other
Canis familiaris [8] = assay: Inhibition of gastrin tetrapeptide-induced gastric secretion in beagle dog assessed as total acid output at 16 mg/kg administered directly into stomach via gastric cannula measured after 2 hrs of stimulation; format: functional; conditions: Canis lupus familiaris
Outline: (§3)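 Conscious female beagles (5-9 kg) with chronic gastric fistula. Dose in 50 mL 1% methylcellulose was put into the stomach via the cannula 1 h before gastrin tetrapeptide 64 µg/kg sc (from 640 µg/mL in 30% Me2SO); controls got vehicle. Juice was collected for 2 h. Volume was measured, titratable acid obtained by titration to pH 7 with 0.01 N NaOH, and total acid taken as volume × concentration.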

Canis familiaris [9] = assay: Inhibition of gastrin tetrapeptide-induced gastric secretion in beagle dog assessed as total acid output at 8 mg/kg administered directly into stomach via gastric cannula measured after 2 hrs of stimulation; format: functional; conditions: Canis lupus familiaris; outline: as §3
Canis familiaris [10] = assay: Inhibition of 2-deoxy-D-glucose-induced gastric secretion in beagle dog assessed as total acid output at 8 mg/kg administered directly into stomach via gastric cannula measured after 2 hrs of stimulation; format: functional; conditions: Canis lupus familiaris; outline: as §1
Canis familiaris [11] = assay: Inhibition of histamine-induced gastric secretion in beagle dog assessed as total acid output at 32 mg/kg administered directly into stomach via gastric cannula measured after 2 hrs of stimulation; format: functional; conditions: Canis lupus familiaris; outline: as §2
Canis familiaris [12] = assay: Inhibition of gastrin tetrapeptide-induced gastric secretion in beagle dog assessed as titratable acid at 8 mg/kg administered directly into stomach via gastric cannula measured after 2 hrs of stimulation; format: functional; conditions: Canis lupus familiaris; outline: as §3
Canis familiaris [13] = assay: Inhibition of gastrin tetrapeptide-induced gastric secretion in beagle dog assessed as volume at 8 mg/kg administered directly into stomach via gastric cannula measured after 2 hrs of stimulation; format: functional; conditions: Canis lupus familiaris; outline: as §3
Canis familiaris [14] = assay: Inhibition of gastrin tetrapeptide-induced gastric secretion in beagle dog at 16 mg/kg administered directly into stomach via gastric cannula measured after 2 hrs of stimulation; format: functional; conditions: Canis lupus familiaris; outline: as §3
Canis familiaris [15] = assay: Inhibition of gastrin tetrapeptide-induced gastric secretion in beagle dog assessed as volume at 16 mg/kg administered directly into stomach via gastric cannula measured after 2 hrs of stimulation; format: functional; conditions: Canis lupus familiaris; outline: as §3
Canis familiaris [16] = assay: Inhibition of gastrin tetrapeptide-induced gastric secretion in beagle dog at 8 mg/kg administered directly into stomach via gastric cannula measured after 2 hrs of stimulation; format: functional; conditions: Canis lupus familiaris; outline: as §3
Canis familiaris [17] = assay: Inhibition of 2-deoxy-D-glucose-induced gastric secretion in beagle dog assessed as titratable acid at 8 mg/kg administered directly into stomach via gastric cannula measured after 2 hrs of stimulation; format: functional; conditions: Canis lupus familiaris; outline: as §1
Canis familiaris [18] = assay: Inhibition of 2-deoxy-D-glucose-induced gastric secretion in beagle dog assessed as volume at 16 mg/kg administered directly into stomach via gastric cannula measured after 2 hrs of stimulation; format: functional; conditions: Canis lupus familiaris; outline: as §1
Canis familiaris [19] = assay: Inhibition of 2-deoxy-D-glucose-induced gastric secretion in beagle dog assessed as titratable acid at 16 mg/kg administered directly into stomach via gastric cannula measured after 2 hrs of stimulation; format: functional; conditions: Canis lupus familiaris; outline: as §1
Canis familiaris [20] = assay: Inhibition of gastrin tetrapeptide-induced gastric secretion in beagle dog assessed as titratable acid at 16 mg/kg administered directly into stomach via gastric cannula measured after 2 hrs of stimulation; format: functional; conditions: Canis lupus familiaris; outline: as §3
Canis familiaris [21] = assay: Inhibition of gastrin tetrapeptide-induced gastric secretion in beagle dog at 4 mg/kg administered directly into stomach via gastric cannula measured after 2 hrs of stimulation; format: functional; conditions: Canis lupus familiaris; outline: as §3
Canis familiaris [22] = assay: Inhibition of gastrin tetrapeptide-induced gastric secretion in beagle dog at 2 mg/kg administered directly into stomach via gastric cannula measured after 2 hrs of stimulation; format: functional; conditions: Canis lupus familiaris; outline: as §3
Canis familiaris [23] = assay: Inhibition of gastrin tetrapeptide-induced gastric secretion in beagle dog at 32 mg/kg administered directly into stomach via gastric cannula measured after 2 hrs of stimulation; format: functional; conditions: Canis lupus familiaris; outline: as §3
[24] = Dissociation constant, apparent pKa of the compound in 20% EtOH/H2O; format: physicochemical; conditions: read-out: Apparent_pKa
Outline: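 Potentiometric titration in 20% EtOH–H2O with a glass-calomel electrode. Sample was titrated directly with 0.5 N NaOH, or dissolved with excess NaOH and back-titrated with 0.5 N HCl. pKa was read as the pH at the half-neutralization point of the curve.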

Canis familiaris [25] = assay: Inhibition of gastrin tetrapeptide-induced gastric secretion in beagle dog assessed as volume at 32 mg/kg administered directly into stomach via gastric cannula measured after 2 hrs of stimulation; format: functional; conditions: Canis lupus familiaris; outline: as §3
Canis familiaris [26] = assay: Inhibition of gastrin tetrapeptide-induced gastric secretion in beagle dog assessed as total acid output at 32 mg/kg administered directly into stomach via gastric cannula measured after 2 hrs of stimulation; format: functional; conditions: Canis lupus familiaris; outline: as §3
Canis familiaris [27] = assay: Inhibition of gastrin tetrapeptide-induced gastric secretion in beagle dog assessed as titratable acid at 32 mg/kg administered directly into stomach via gastric cannula measured after 2 hrs of stimulation; format: functional; conditions: Canis lupus familiaris; outline: as §3

| Structure (SMILES) | Activity (Canis familiaris [3]) | Activity (Canis familiaris [6]) | Activity (Canis familiaris [7]) | inhibition in vivo at 8 mg/kg (Canis familiaris [16]) [%] | inhibition in vivo at 4 mg/kg (Canis familiaris [21]) [%] | also measured |
| --- | --- | --- | --- | --- | --- | --- |
| Cl.N=C(CS)NCC12CC3CC(CC(C3)C1)C2 | Toxic | Toxic | Toxic | 47 |  | inhibition in vivo at 8 mg/kg (Canis familiaris [1]): 31%; inhibition in vivo at 32 mg/kg (Canis familiaris [2]): 40%; inhibition in vivo at 16 mg/kg (Canis familiaris [4]): 97%; inhibition in vivo at 32 mg/kg (Canis familiaris [5]): 36%; inhibition in vivo at 16 mg/kg (Canis familiaris [8]): 83%; inhibition in vivo at 8 mg/kg (Canis familiaris [9]): 8%; inhibition in vivo at 8 mg/kg (Canis familiaris [10]): 42%; inhibition in vivo at 32 mg/kg (Canis familiaris [11]): 55%; inhibition in vivo at 8 mg/kg (Canis familiaris [12]): 0%; inhibition in vivo at 8 mg/kg (Canis familiaris [13]): 7%; inhibition in vivo at 16 mg/kg (Canis familiaris [14]): 74%; inhibition in vivo at 16 mg/kg (Canis familiaris [15]): 74%; inhibition in vivo at 8 mg/kg (Canis familiaris [17]): 18%; inhibition in vivo at 16 mg/kg (Canis familiaris [18]): 79%; inhibition in vivo at 16 mg/kg (Canis familiaris [19]): 85%; inhibition in vivo at 16 mg/kg (Canis familiaris [20]): 91% |
| Cl.N=C(CS)NCCC12CC3CC(CC(C3)C1)C2 | Toxic | Toxic | Toxic | 61 | 0 | inhibition in vivo at 16 mg/kg (Canis familiaris [14]): 100% |
| Cl.N=C(CS)NCCCC12CC3CC(CC(C3)C1)C2 | Toxic | Toxic | Toxic | 81 | 36 |  |
| Cl.N=C(CS)NCCCCC12CC3CC(CC(C3)C1)C2 | Toxic | Toxic | Toxic | 67 | 0 |  |
| CCNC(=N)CS.Cl | Toxic | Toxic | Toxic |  | 90 | inhibition in vivo at 2 mg/kg (Canis familiaris [22]): 27% |
| CC(C)(C)CNC(=N)CS.Cl | Toxic | Toxic | Toxic | 95 | 25 |  |
| Cl.N=C(CS)NCC12CCC(CC1)C2 | Toxic | Toxic | Toxic | 91 | 0 |  |
| Cl.N=C(CS)NCC12CCC(CC1)CC2 | Toxic | Toxic | Toxic | 87 | 48 |  |
| Cl.N=C(CS)NCC12CCCC(CC1)C2 (stereo not given) | Toxic | Toxic | Toxic | 95 | 0 |  |
| Cl.N=C(CS)NCc1ccccc1 | Toxic | Toxic | Toxic | 83 | 29 |  |
| Cl.N=C(CS)NC1CCCC1 | Toxic | Toxic | Toxic | 100 | 63 |  |
| Cl.N=C(CS)NC1CCCCC1 | Toxic | Toxic | Toxic | 79 | 37 |  |
| Cl.N=C(CS)Nc1cccc(Cl)c1 | Toxic | Toxic | Toxic |  |  | inhibition in vivo at 32 mg/kg (Canis familiaris [23]): 61%; inhibition in vivo at 16 mg/kg (Canis familiaris [14]): 16% |
| CN(C)C(=N)CS.Cl | Toxic | Toxic | Toxic | 62 | 0 |  |
| Cl.SCC1=NCCN1 | Toxic | Toxic | Toxic |  |  | inhibition in vivo at 2 mg/kg (Canis familiaris [22]): 100% |
| Cl.N=C(CCS)NCc1ccccc1 | Toxic | Toxic | Toxic |  |  | inhibition in vivo at 32 mg/kg (Canis familiaris [23]): 42%; inhibition in vivo at 16 mg/kg (Canis familiaris [14]): 18% |
| Cl.N=C(CSSCC(=N)NCc1ccccc1)NCc1ccccc1 | Toxic | Toxic | Toxic |  | 84 |  |
| N=C(CSCc1ccccc1)NC[C@@H]1C[C@H]2CC[C@H]1C2 (relative stereo; 51) | Toxic | Toxic | Toxic |  |  | pKa [24]: 11; inhibition in vivo at 16 mg/kg (Canis familiaris [14]): 19% |
| CNC(=S)NCCSCc1[nH]cnc1C [METIAMIDE] |  |  |  |  |  | inhibition in vivo at 32 mg/kg (Canis familiaris [25]): 83%; inhibition in vivo at 32 mg/kg (Canis familiaris [26]): 90%; inhibition in vivo at 16 mg/kg (Canis familiaris [8]): 64%; inhibition in vivo at 16 mg/kg (Canis familiaris [15]): 65%; inhibition in vivo at 32 mg/kg (Canis familiaris [27]): 70%; inhibition in vivo at 16 mg/kg (Canis familiaris [20]): 91% |

From ChEMBL document CHEMBL3227926, “2-Mercaptoacetamidines as gastric antisecretory agents” (J Med Chem, 1979)
